From ChEMBL document CHEMBL1125276 (J Med Chem, 1991)

What was measured:
[1] = test system: P388; assay: Compound was tested for T/C range at optimal dose of 8.00 mg/kg for antitumor activity against P388 leukemia cells in mice.; format: functional, Mus musculus
[2] = test system: P388; assay: Long-term survivors (LTS) for 60 days at optimal dose of 8.00 mg/kg for antitumor activity against P388 leukemia cells in 5 mice.; format: functional, Mus musculus
[3] = test system: L1210; assay: Tested for the inhibition of L1210 cell proliferation.; format: functional, cell-based; conditions: Mus musculus
In short: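 L1210 cells were grown in RPMI 1640 with 10% FCS, 2 mM L-glutamine and 10 mM HEPES (pH 7.4). Exponential-phase cells (10^5 cells/mL) were exposed for 24 h to 5 drug concentrations in triplicate, then pulsed 3 h with 0.5 µCi/mL [3H]thymidine. Cells were harvested onto filters and counted. IC50 is 50% inhibition of incorporation versus untreated cells, given as the mean of 2–5 independent experiments.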

[4] = test system: P388; assay: Compound was tested for T/C range at optimal dose of 1.5 mg/kg for antitumor activity against P388 leukemia cells in mice.; format: functional, Mus musculus
[5] = test system: P388; assay: Long-term survivors (LTS) for 60 days at optimal dose of 1.5 mg/kg for antitumor activity against P388 leukemia cells in 6 mice.; format: functional, Mus musculus

With `CCOP(=O)(OCC)[C@H](Cc1ccccc1)NC(=O)[C@@]1(O)[C@H](O)[C@]2(CC)C=CCN3CC[C@@]4(c5cc([C@@]6(C(=O)OC)C[C@@H]7CN(CCc8c6[nH]c6ccccc86)C[C@](O)(CC)C7)c(OC)cc5N(C)[C@@H]14)[C@@H]32` the T/C [1] was 229%, the LTS [2] was 0 and the IC50 [3] was 9.64 nM.

`CCOP(=O)(OCC)C(CC(C)C)NC(=O)[C@@]1(O)[C@H](O)[C@]2(CC)C=CCN3CC[C@@]4(c5cc([C@@]6(C(=O)OC)C[C@@H]7CN(CCc8c6[nH]c6ccccc86)C[C@](O)(CC)C7)c(OC)cc5N(C)[C@@H]14)[C@@H]32` (mixture of isomers) was tested, and the T/C [4] was 261%, the IC50 [3] was 3.13 nM and the LTS [5] was 1.
